Results on one compound are retold here after PubChem BioAssay AID651924 (Vanderbilt Specialized Chemistry Center, 2012).

The target in this experiment is Muscarinic acetylcholine receptor M2 (Homo sapiens) (UniProt P08172). Kind of experiment: human M2 receptor potentiation, selectivity assay for M5 PAM project, CHO cells (AID 651924). To be noted: CHO-K1 hM2/Gqi5, calcium flux Fluo-4, ACh EC20; series mostly up to 30 µM. The method, boiled down:
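material = CHO-K1 hM2/Gqi5 cells | buffer or medium = HBSS with HEPES and probenecid, pH 7.4 | also added = acetylcholine EC20 | doses = final DMSO 0.3% | schedule = 1.5 min compound, 50 s agonist, 25 °C | detection = calcium fluorescence with Fluo-4 AM, dye loaded 45–60 min at 37 °C | read-out = % of maximal acetylcholine response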
In general terms: Calcium flux is commonly read through the fluorescence of an indicator in the cells.

Structures are written as SMILES. Activity calls are given as the source filed them. The rule behind the calls is not given here.

Muscarinic acetylcholine receptor M2 (Homo sapiens), sequence (P08172 whole entry, looked up): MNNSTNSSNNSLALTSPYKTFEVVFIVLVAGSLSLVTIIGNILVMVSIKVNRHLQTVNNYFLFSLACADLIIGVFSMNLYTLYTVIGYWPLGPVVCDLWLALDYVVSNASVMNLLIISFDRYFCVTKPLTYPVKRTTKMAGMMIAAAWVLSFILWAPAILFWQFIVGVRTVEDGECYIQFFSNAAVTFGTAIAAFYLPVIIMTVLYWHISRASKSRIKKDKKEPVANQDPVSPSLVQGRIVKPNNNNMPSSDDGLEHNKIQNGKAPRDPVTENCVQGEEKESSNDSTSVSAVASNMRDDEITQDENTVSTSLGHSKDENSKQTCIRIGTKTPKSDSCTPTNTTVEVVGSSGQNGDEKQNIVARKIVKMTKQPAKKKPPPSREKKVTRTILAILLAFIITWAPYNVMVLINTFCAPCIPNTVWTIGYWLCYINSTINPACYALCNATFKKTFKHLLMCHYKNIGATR

As for `O=C1C(=O)N(CCOc2ccccc2)c2ccc(OC(F)(F)F)cc21`, the outcome was inactive.
